In data set [1] the test system is Rattus norvegicus. The data set can be described thus: Inhibition of total plasma cholinesterase in rat at >64 mg/kg, po measured 60 mins post dose. It counts as functional. In a few lines: (§1)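 Rats given oral saline solutions of compound at the maximum tolerated or highest tested dose; sacrificed 60 min post-dose, blood collected and processed, plasma ChE activity measured spectrophotometrically (Ellman-type). n = 4 rats per group; mean reported.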

Data set [2] concerns the target Acetylcholinesterase (Homo sapiens) (UniProt P22303).
The subject of data set [3] is Rattus norvegicus. The data set can be described thus: Inhibition of total brain cholinesterase activity in rat at >64 mg/kg, po measured 30 to 180 mins post dose. In kind it is functional. In a few lines: (§2)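 Rats received oral saline solutions at the maximum tolerated or highest tested dose; after sacrifice, brain samples processed and total ChE activity determined spectrophotometrically versus control. n = 4 animals per group, mean given.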

The nature of data set [4]: Toxicity in po dosed rat assessed as maximum tolerated dose at which reversible and non-life threatening cholinergic effect observed. In kind it is organism-based. Particulars: in vivo. In a few lines:
(§3)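 Rats dosed orally and observed for cholinergic signs (salivation, lacrimation, fasciculations, diarrhea, seizures) and overt behaviour including locomotor stimulation. MTD defined as the dose giving clear, reversible, non-life-threatening cholinergic effects.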

Data set [5] concerns Rattus norvegicus. The data set can be described thus: Inhibition of total brain cholinesterase activity in rat at 10 mg/kg, po measured 30 to 180 mins post dose. It counts as functional. In a few lines:
as §2

For data set [6], the target named is Cholinesterase (Homo sapiens, UniProt P06276). The data set can be described thus: Inhibition of purified human plasma BuChE preincubated for 30 mins before DTNB substrate addition by spectrophotometric assay based Ellman's method. In a few lines:
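Enzyme: human BuChE purified from serum. Modified Ellman assay. Inhibitor preincubated with enzyme 30 min at 25 °C in 10 mM Tris pH 8.0, then acetylthiocholine (0.3 mM) added; DTNB 0.33 mM final. At least five inhibitor levels plotted as Dixon plot; IC50 from x-intercept. Triplicates, two or three independent experiments.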
Background: Ellman's reagent forms a yellow product with free thiols.

For data set [7], the system named is Rattus norvegicus. Description: Inhibition of total plasma cholinesterase in rat at 10 mg/kg, po measured 60 mins post dose. Particulars: 1 h. In kind it is functional. In a few lines: as §1
Data set [8] deals with Rattus norvegicus. Description: Inhibition of total brain cholinesterase activity in rat at 32 mg/kg, po measured 30 to 180 mins post dose. In kind it is functional. The method in brief: as §2
Data set [9] is filed under the species Homo sapiens. The data set can be described thus: Selectivity index, ratio of IC50 for purified human […] to IC50 for human recombinant AChE. In a few lines: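 Modified Ellman assay on recombinant human AChE and human serum-purified BuChE. Enzyme and inhibitor were preincubated 30 min at 25 °C in 10 mM Tris pH 8.0, then ATCh (0.3 mM) was added with DTNB (0.33 mM final). A405 was read for 5 min and initial rates compared to control. IC50s come from Dixon plots (≥5 inhibitor concentrations), triplicate, 2–3 independent runs. Selectivity is the ratio of the two IC50s.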

Data set [10] concerns Rattus norvegicus. The data set can be described thus: Inhibition of total plasma cholinesterase in rat at 32 mg/kg, po measured 60 mins post dose. In kind it is functional. Particulars: 1 h. The method in brief:
as §1

The test system of data set [11] is Rattus norvegicus. Description: Toxicity in rat assessed as induction of diarrhea incidence at 5 mg/kg, po. It counts as organism-based. More on the design: dose 5 mg/kg, route oral. Particulars: in vivo. The method in brief:
as §3

The subject of data set [12] is Rattus norvegicus. Description: Toxicity in rat assessed as induction of severe fasciculation, salivation and lacrimation incidence at 5 mg/kg, po. In kind it is organism-based. Particulars: in vivo. Details: dose 5 mg/kg, route oral. In a few lines: as §3
The test system of data set [13] is Rattus norvegicus. The data set can be described thus: Toxicity in rat assessed as induction of seizures incidence at 5 mg/kg, po. More on the design: dose 5 mg/kg, route oral. In kind it is organism-based. Particulars: in vivo. In a few lines:
as §3

The test system of data set [14] is Rattus norvegicus. The data set can be described thus: Inhibition of total brain cholinesterase activity in rat at 5 mg/kg, po measured 30 to 180 mins post dose. It counts as functional. In a few lines: (§4)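 Oral dosing in saline to rats; animals sacrificed at 30, 60 and 180 min; plasma and brain processed and ChE activity read spectrophotometrically. Value is mean of the three time points; n = 4 rats per group.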

The subject of data set [15] is Rattus norvegicus. The data set can be described thus: Inhibition of total plasma cholinesterase in rat at 5 mg/kg, po measured 30 to 180 mins post dose. It counts as functional. The method in brief: as §4
Data set [16] concerns Rattus norvegicus. The data set can be described thus: Memory enhancing effect in rat Scopolamine passive avoidance model assessed as reversal of Scopolamine-induced amnesia by measuring step-through latencies at 8 mg/kg, ip compound administered 30 mins before training and Scopolamine added 40 mins before training. Details: dose 8 mg/kg. In kind it is functional, organism-based. The method in brief:
(§5)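 Passive avoidance in rats: scopolamine hydrobromide 0.2 mg/kg sc 40 min before training; saline or compound ip 30 min before training. Retention test 24 h later, identical to training but without foot-shock or drug; latency to enter dark chamber recorded.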

In data set [17] the test system is Rattus norvegicus. The data set can be described thus: Memory enhancing effect in rat Scopolamine passive avoidance model assessed as reversal of Scopolamine-induced amnesia by measuring step-through latencies at 12 mg/kg, ip compound administered 30 mins before training and Scopolamine added 40 mins before training. In kind it is functional, organism-based. More on the design: dose 12 mg/kg. In a few lines: as §5

In data set [18] the test system is Rattus norvegicus. The data set can be described thus: Inhibition of cholinesterase activity in rat assessed as reconstituted enzyme-mediated release of amphetamine in to plasma at 64 mg/kg, po measured 1 hr post dose. In kind it is functional. In a few lines: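 Rats dosed orally with test compound in saline; plasma collected 1 h post-dose and amphetamine content quantified by LC/MS/MS.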

Data set [19] has as its system Rattus norvegicus. The data set can be described thus: Inhibition of total plasma cholinesterase in rat at >100 mg/kg, po measured 60 mins post dose. It counts as functional. In a few lines: as §1
For data set [20], the system named is Rattus norvegicus. The data set can be described thus: Inhibition of total brain cholinesterase activity in rat at >100 mg/kg, po measured 30 to 180 mins post dose. It counts as functional. In a few lines: as §2
Data set [21] deals with Rattus norvegicus. The data set can be described thus: Toxicity in rat assessed as locomotor stimulation at 100 mg/kg, po. In kind it is organism-based. Details: dose 100 mg/kg, route oral. Particulars: in vivo. In a few lines: as §3

Calls of active or inactive are those of the source.

Chain of Acetylcholinesterase (Homo sapiens) (P22303 whole entry): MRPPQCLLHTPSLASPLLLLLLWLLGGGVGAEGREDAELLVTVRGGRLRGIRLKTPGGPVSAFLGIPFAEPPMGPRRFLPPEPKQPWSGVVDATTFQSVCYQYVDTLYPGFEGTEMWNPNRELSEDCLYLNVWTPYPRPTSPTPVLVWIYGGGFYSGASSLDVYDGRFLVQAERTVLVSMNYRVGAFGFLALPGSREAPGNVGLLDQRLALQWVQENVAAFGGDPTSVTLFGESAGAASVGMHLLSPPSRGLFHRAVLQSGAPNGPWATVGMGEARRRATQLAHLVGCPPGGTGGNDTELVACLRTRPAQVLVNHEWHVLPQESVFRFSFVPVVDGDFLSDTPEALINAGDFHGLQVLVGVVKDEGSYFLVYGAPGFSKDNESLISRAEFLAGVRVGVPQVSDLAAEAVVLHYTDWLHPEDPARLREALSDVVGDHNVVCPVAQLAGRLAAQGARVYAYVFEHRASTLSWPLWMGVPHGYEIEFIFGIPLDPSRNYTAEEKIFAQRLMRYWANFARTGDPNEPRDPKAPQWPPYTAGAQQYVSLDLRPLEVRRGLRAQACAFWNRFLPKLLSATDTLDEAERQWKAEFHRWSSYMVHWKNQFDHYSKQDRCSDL
Chain of Cholinesterase (P06276 whole entry): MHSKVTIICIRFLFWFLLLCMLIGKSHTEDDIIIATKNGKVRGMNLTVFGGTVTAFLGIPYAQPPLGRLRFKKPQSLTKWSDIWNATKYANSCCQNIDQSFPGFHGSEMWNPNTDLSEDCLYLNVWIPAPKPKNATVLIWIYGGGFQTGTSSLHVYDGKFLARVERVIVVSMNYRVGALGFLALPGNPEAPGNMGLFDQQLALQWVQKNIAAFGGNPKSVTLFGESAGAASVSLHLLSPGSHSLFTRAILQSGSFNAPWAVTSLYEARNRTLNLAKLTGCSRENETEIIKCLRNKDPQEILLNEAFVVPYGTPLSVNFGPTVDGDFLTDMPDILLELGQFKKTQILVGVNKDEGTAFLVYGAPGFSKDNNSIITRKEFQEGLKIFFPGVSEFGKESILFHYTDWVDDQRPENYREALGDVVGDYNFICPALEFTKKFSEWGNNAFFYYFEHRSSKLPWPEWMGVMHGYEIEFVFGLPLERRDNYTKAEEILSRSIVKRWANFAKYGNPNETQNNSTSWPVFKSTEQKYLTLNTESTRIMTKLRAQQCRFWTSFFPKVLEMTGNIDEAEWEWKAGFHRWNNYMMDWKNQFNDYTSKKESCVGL

Take `C[C@@H](c1cccc(OC(=O)N(C)[C@@H](C)Cc2ccccc2)c1)N(C)C.Cl`: the “inhibition (INH)” value in data set [1] and in data set [3] was 50% each time. Moreover, the T1/2 in [2] is > 24 h.

The MTD is the largest dose that counted as tolerated. A word on the inhibition in vivo: it is the drop in the measured response relative to a control, in per cent. Usually IC50 stands for the concentration that gives 50% inhibition. Higher therefore signals a need for much substance. `C[C@H](Cc1ccccc1)N(C)C(=O)Oc1cccc([C@H](C)N(C)C)c1.Cl`: in [4], the MTD was found to be 10 mg/kg. In addition, the inhibition in vivo at 10 mg/kg was determined as 64% in data set [5] and 45% in data set [7]. The same molecule gave an IC50 in data set [6] of 24.4 µM. Besides, the T1/2 in data set [2] was > 24 h.

On to `C[C@H](Cc1ccccc1)NC(=O)Oc1cccc([C@H](C)N(C)C)c1`, for which the inhibition in vivo at 32 mg/kg in data set [8] was 25%; in data set [10] it was 26%. In data set [2], the T1/2 amounted to 12 h. For the same molecule, the Ratio IC50 in data set [9] turned out to be 1.

As for `CCN(C)C(=O)Oc1cccc([C@H](C)N(C)C)c1` [RIVASTIGMINE], the Activity result in data set [11], in data set [12] and in data set [13] was “Toxic” in each case. In addition, the T1/2 in data set [2] is > 24 h. Also, the inhibition in vivo at 5 mg/kg worked out at 56% in [14] and 39% in [15].

On to `C[C@@H](Cc1ccccc1)NC(=O)Oc1cccc([C@H](C)N(C)C)c1.Cl`, for which the inhibition result in data set [16] and in data set [17] was “Active” in each case. Moreover, the figures for the Activity in data set [18] and in data set [21] were 17 ng/mL and “Non-toxic”, respectively. The “inhibition (INH)” value in data set [19] was 59%; in [20] it was 72%. In data set [2], this molecule had a T1/2 of 1.2 h. In addition, the Ratio IC50 in data set [9] is 14.
